Laboratory results reported in ChEMBL document CHEMBL4513216, “Probing the Open Global Health Chemical Diversity Library for Multistage-Active Starting Points for Next-Generation Antimalarials” (ACS Infect Dis, 2020).

Assay: Toxicity liver stage against HepG2, at 10uM
Type: cell-based
Parameters: test concentration 10 uM, cell line HepG2-A16-CD81EGFP
Conditions: human, HepG2-A16-CD81EGFP cells; read-out: INHIBITION
Outline: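 Uninfected HepG2-A16-CD81EGFP cells, 3 × 10^3 per well, 1536-well, plated on prespotted compound at 10 μM final, parasite-free screening media added to match infected plates; puromycin 10 μM positive, DMSO 0.5% negative; run in parallel with 48 h PbLuc assay at 37 °C, 5% CO2; viability by CellTiter-Glo luminescence, normalized to controls.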

| Compound | cytotoxicity at 10 µM [%] |
| --- | --- |
| CCC(CC)C(=O)c1c[nH]c(C(=O)N2CCN(c3ccccc3)CC2)c1 | 14.7 |
| CN1CCOC[C@H]1c1nc(-c2cccnc2)c[nH]1 | -0.405 |
| CC(C)C(=O)N1CCOC[C@H](Oc2ccc(C(F)(F)F)cc2)C1 | 4.53 |
| CC[C@@H](C)[C@H](NC(=O)CCn1cc(C(C)=O)c2ccccc21)C(=O)O | -5.27 |
| O=c1nc(SCc2ccc(Cl)cc2)c2c(n1CCO)CCC2 | 12.3 |
| CCN(c1ccsc1C(=O)N1CCSCC1)S(=O)(=O)c1ccccc1 | 8.24 |
| NC(=O)c1nnn(-c2ccc(Cl)cc2)n1 | 8.99 |
| CN(C)CC1CSCCCN1S(=O)(=O)Cc1cccc(F)c1 (stereo unspecified) | -3.63 |
| CCC(=O)N1CCC2(CC1)CC(CC(N)=O)c1ccc(F)cc12 (stereo unspecified) | 11.8 |
| CNC(=O)c1cc2c(nc1NCC(C)C)CCN(S(C)(=O)=O)CC2 | -161 |
| Cc1occc1C(=O)N1CCC2(CCN(Cc3nccs3)CC2)C1 | -5.33 |
| CC(=O)N1[C@H](Cn2cncn2)C[C@@H]2CN(C(=O)NC3CC3)CC[C@@H]21 | -5.16 |
| CN1CCN(Cc2cn3c(n2)CN(C(=O)N2CCCC2)CC3)CC1 | 3.23 |
| O=C(C1CCCC1)N1CCO[C@H]2[C@H](OCC3CCOCC3)CC[C@@H]21 | 5.05 |
| Cn1c(N)c2c(=O)n(C)c(-c3ccc(Cl)cc3)cc2c(C#N)c1=O | -8.91 |
| O=S(=O)(c1ccccc1)N1CCN(CCn2ccnc2)CC1 | -21.6 |
| Cc1nn(C)c2cnn(Cc3ccc(C(=O)NC4CC4)cc3)c12 | 6.42 |
| COc1ccc(CNc2nc(C3CC3)nc3c(C)nn(C)c23)cc1 | 5.4 |
| Cc1noc(C)c1CCC(=O)N[C@@H]1CCC[C@@H](Oc2cccnc2)[C@@H]1O | -0.903 |
| Cc1n[nH]cc1C(=O)N1CCCC1c1cc[nH]n1 (stereo unspecified) | -23.1 |
| Cc1cc2n(n1)[C@@H](C(F)(F)F)C[C@@H](C1CCN(C(=O)C(C)C)CC1)N2 | -30 |
| CC(=O)c1cc(C(=O)N2Cc3ccccc3OC3(CCOCC3)C2)cs1 | -20 |
| NCC(=O)N1CCC2(CC1)CN(C(=O)Cc1ccc(Cl)cc1)CCO2 | 5.56 |

| Compound | cytotoxicity at 10 µM [%] |
| --- | --- |
| N#Cc1cc2cc(Cl)cnc2nc1O | 4.29 |
| CCOc1ccc(N(CCC#N)C(=O)c2ccc(SC)nc2)cc1 | 5.93 |
| O=C(Nc1cnn(Cc2ccccc2)c1)N1CCN(CCO)CC1 | 2.11 |
| CC(C)(Oc1ccc2c(c1)CCCC2=O)C(=O)NCc1ccco1 | -2.74 |
| Cc1nc(C)n(CC2CCCCN2c2ccnc(-c3ccccc3)n2)n1 (stereo unspecified) | -1.17 |
| CC(C)(C)n1c(NC(=O)CNC(=O)NC2CC2)nc2ccccc21 | 4.23 |
| CC(NS(=O)(=O)CCCC#N)c1cccc(-n2cccn2)c1 (stereo unspecified) | 1.42 |
| Cc1n[nH]c(-c2ccc(NC(=O)C(C)N3CCN(C)CC3)cc2)n1 (stereo unspecified) | 6.03 |
| CC(C)OCCCNC(=O)CN1CCN(c2nccs2)C(C)C1 (stereo unspecified) | 1.4 |
| CC(C)c1ccc(OCCC(=O)N(C)C)cc1 | 3.81 |
| CC(C)n1cnnc1CNC(=O)CCCOc1ccccc1F | -4.56 |
| Cc1cc(COc2ccc(OC3CCCCNC3=O)cc2)on1 (stereo unspecified) | 13.4 |
| COCCC(=O)N(C)Cc1nc(C(F)(F)F)cs1 | 23.3 |
| Cn1cc(S(=O)(=O)Nc2ccc(Cl)cn2)cc1C(N)=O | -1.7 |
| O=C(CNC(=O)c1ccoc1)NC(c1ccc(F)cc1)C(F)(F)F (stereo unspecified) | -2.51 |
| Cc1cc(CN(C2CC2)C(C)C(C)C)no1 (stereo unspecified) | 0.519 |
| O=C1CC2(CCSC2)C(=O)N1Cc1ncc(-c2cccc(F)c2)o1 (stereo unspecified) | 10.3 |
| Cn1cc(C(=O)N2CCCC2c2ccc3c(c2)OCCO3)ccc1=O (stereo unspecified) | 3.92 |
| COCC(C)NC(=O)c1cncc(Br)c1 (stereo unspecified) | 3.73 |
| Cc1noc(NCc2cc(F)ccc2F)n1 | -4.86 |
| Cc1noc(-c2cccnc2N2CCN(c3cnn(C)c3)CC2)n1 | 1.12 |
| Cn1cc(C2(C)CN(Cc3ccc(O)c(Cl)c3)CCO2)cn1 (stereo unspecified) | -4.12 |
| O=C(NCC1CC(=O)N(CCc2ccccc2)C1)c1ccc[nH]1 (stereo unspecified) | -0.553 |

| Compound | cytotoxicity at 10 µM [%] |
| --- | --- |
| Cc1ccc(C(=O)NC2CCCCNC2=O)c(=O)[nH]1 (stereo unspecified) | -5.49 |
| COC(=O)c1ccc(F)c(Cn2nc(C)cc2C)c1 | 4.11 |
| CCc1nnc2n1CCN(C(=O)CCc1ccc(C)c(Cl)c1)C2 | -4.01 |
| O=C(CN1CCN(CCO)CC1)NCCc1c(F)cccc1F | -9.83 |
| CC(C)CCN1CCN(Cc2nc(C(C)C)no2)CC1 | -6.71 |
| CC(=O)N1CCC(C(=O)Nc2nc(C3CC3)cs2)CC1 | -3.28 |
| CC1CN(c2cc(CNCc3cccc4c3OCCO4)ccn2)CCO1 (stereo unspecified) | 3.96 |
| Cc1cnc(C(=O)N2CCN(Cc3csc(C)n3)CC2)cn1 | -132 |
| CN(Cc1ncnn1C)C(=O)c1ccccc1NCc1ccccc1 | 15.3 |
| COc1ncnc(N)c1CNCC(C)Oc1ccccc1Cl (stereo unspecified) | 0.732 |
| CCCc1cc(N2CCCCC2Cn2cc(C)cn2)n2ncnc2n1 (stereo unspecified) | -0.554 |
| CNC(=O)C1CCN(Cc2cc3c(cc2O)CCC3)CC1 | 4.83 |
| Cc1nc(C2(NCc3ccc(C#N)cc3F)CCCCC2)no1 | -11.2 |
| Cc1ccc2c(c1)N(C(=O)C1CCCOC1)CCC2 (stereo unspecified) | 5 |
| COC(=O)NC1(C(=O)NCc2ccc(-c3ccn[nH]3)cc2)CCCC1 | -7.65 |
| CC(C)CC(NS(C)(=O)=O)C(=O)N(C)Cc1nnc2n1CCC2 (stereo unspecified) | -4.22 |
| CN1CCN(C(=O)CCCc2ccccn2)c2ccc(F)cc21 | 1.66 |
| CCCc1cc(NC(=O)c2ccc(Cl)c(N3CCNC3=O)c2)n[nH]1 | -4.55 |
| COCCN1CCN(CCCc2nnnn2-c2ccccc2)CC1 | 5.04 |
| CC(C)C(NC(=O)c1ccc(Cl)cc1Cl)C(=O)Nc1cnn(C)c1 (stereo unspecified) | -2.65 |
| Cc1ccc(O)c(C(=O)N2CCC(CN3CCCCCC3)CC2)c1 | 5.52 |
| CCCC(=O)NCc1cc(Br)c(OC)c(OC)c1 | 1.11 |
| O=C(C(CNCc1ccncc1)c1ccccc1)N1CCOCC1 (stereo unspecified) | -19 |

| Compound | cytotoxicity at 10 µM [%] |
| --- | --- |
| CCN(C(=O)CCCOc1ccccc1F)c1ccncc1 | -5.69 |
| Cn1ccnc1CN(CCCO)C1CCCc2ccccc21 (stereo unspecified) | -6.91 |
| CC(C)(C)NC(=O)CN1CCN(C(=O)Nc2ccc(F)cc2F)CC1 | -23.2 |
| COCC1COCCC12CCN(S(=O)(=O)c1ccccc1)CC2 (stereo unspecified) | 0.242 |
| CC(=O)NCc1cc2n(n1)CCN(Cc1cccc(Cl)c1Cl)C2 | -12.8 |
| CCn1ncnc1C(C)Nc1cc(C)c2ccc(SC)cc2n1 (stereo unspecified) | -0.995 |
| COc1cccc(CN2CCN(c3cccc(C(C)C)n3)CC2)c1F | 4.25 |
| CC(=O)NCc1nc(CCOc2ccc(Cl)cc2)no1 | -145 |
| COCC(O)CNC(=O)c1coc(COc2cccc(F)c2)n1 (stereo unspecified) | -139 |
| CN(C)S(=O)(=O)N1CC[C@]2(O)CCN(CCCc3cccnc3)C[C@@H]2C1 | -6.55 |
| CC(C)C(=O)NCC(=O)N1CCC2(CC1)c1ccccc1[C@@H](N)[C@@H]2O | 0.174 |
| COc1cc2[nH]c(=O)c(CN3CCC[C@H]3CO)cc2c(OC)c1OC | -10.7 |
| COCc1ccc(C(=O)N2CC[C@@](O)(COC)C(C)(C)C2)o1 | -2.69 |
| CN(C)c1nc2c(c(N3CCCC4(CC3)CNC(=O)O4)n1)CCCC2 (stereo unspecified) | -1.07 |
| COc1ccc(Cn2c(Cc3c(C)n[nH]c3C)n[nH]c2=O)cc1 | -142 |
| COCc1cc(N(C)CCC(O)c2ccccc2)n2nccc2n1 (stereo unspecified) | -2.49 |
| COc1ccc(OCCCN(C)C(=O)C2CCCN2C(N)=O)cc1 (stereo unspecified) | 1.7 |
| NCC1Cc2cc(F)cc(-c3cnccn3)c2O1 (stereo unspecified) | -9.78 |
| CCc1ccccc1OCCN1CC[C@@]2(O)CCNC[C@H]2C1 | -160 |
| O=C(NCc1ccco1)c1ccc(N2CCOCC2)cc1 | 4.31 |
| CCOC(=O)N1CCN(CC(=O)Nc2nnc(C)s2)CC1 | 1.31 |
| Cc1n[nH]c(C)c1CNC(=O)CSCc1ccccc1Cl | -4.02 |
| CN(Cc1cnn(C)c1)C(=O)NCc1ccc2c(c1)OCCO2 | -8.01 |

| Compound | cytotoxicity at 10 µM [%] |
| --- | --- |
| Nc1nc(CN2CCCC2Cn2cncn2)nc2ccccc12 (stereo unspecified) | -11.7 |
| Cc1cc(CN2CCOC(Cn3nc(C)cc3C)C2)on1 (stereo unspecified) | -5.81 |
| COc1ccc(OC)c(C(O)CNC(=O)Nc2ccc(F)cc2F)c1 (stereo unspecified) | -2.74 |
| CCc1ccc(C(=O)N2CCCC(CNS(C)(=O)=O)C2)o1 (stereo unspecified) | -19.7 |
| COCCN1CCC(NCc2cccnc2)C1 (stereo unspecified) | -10.4 |
| Cc1nc(C)n(CC2CN(c3nnc(C)c(C)c3C#N)CCO2)n1 (stereo unspecified) | -0.00964 |
| Cc1nn(C)c(N2CCOCC2)c1CNC1CCOc2ccccc21 (stereo unspecified) | -7.44 |
| COc1ccc(CCN2CCc3c(nc(C4CC4)n3C)C2)cc1 | -0.729 |
| c1cnc(Nc2cc(CCC3CCCNC3)ccn2)cn1 (stereo unspecified) | -7.58 |
| O=C(c1ccccc1F)N1CC2(CCNCC2)c2cc(Cl)ccc21 | -3.31 |
| Cc1nc(CN2CCc3ncnc(-c4cccnc4)c3CC2)cs1 | 7.51 |
| O=C1[C@H]2CN(Cc3ccccc3)C[C@H]2CN1c1cncnc1 | -4.53 |
| COCC1CC2(CCN(C(=O)c3ccc(C)nc3)CC2)CO1 (stereo unspecified) | -127 |
| COCCN1C[C@H]2CC[C@@]3(N=C(C)N(CC4CC4)C3=O)[C@H]2C1 | -7.5 |
| CC(C)CN1CCC2(CC1)C(=O)Nc1ccc(C(=O)NC(C)C)cc12 | -13.9 |
| CCCN1C(=O)[C@@H]2CC[C@H]1CN(S(=O)(=O)c1cccc(Cl)c1)C2 | -2.78 |
| CNc1nc(C)c(C(=O)N2C[C@@H]3CC[C@H]2CN(c2cnccn2)C3)s1 | 13.6 |
| CCCN1C[C@@H]2CC[C@H]1CN(Cc1ccc(Cn3cccn3)cc1)C2 | -4.87 |
| CC(C)=CCN1C(=O)[C@@H]2CC[C@H]1CN(Cc1cccnc1N)C2 | 12.3 |
